# Calls of active or inactive are those of the source. The calls are words filed in the database; no cut-off is given here.
# Key:
# Staphylococcus aureus [1] = test: Antibacterial activity against methicillin-sensitive Staphylococcus aureus DM4400R after 24 hrs by two fold dilution assay; type: functional
# Method in brief: (§1)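 CLSI broth macrodilution in cation-adjusted Mueller-Hinton broth. Compounds were dissolved in DMF and diluted in PBS to a 1000 µg/mL stock, then serially 2-fold diluted in CA-MHB. The inoculum came from colonies on 18-20 h TSA plates (direct colony suspension), adjusted to ~5×10^5 CFU/mL. Incubation was 24 h at 35 °C. MIC is the lowest concentration with no visible growth versus control. Biological replicates.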
# Staphylococcus aureus [2] = test: Disruption of cytoplasmic membrane in Staphylococcus aureus isolate DM4001R at 2 times MIC after 3000 secs by SYTOX green dye based fluorescence assay; type: functional
# Method in brief: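 Clinical S. aureus isolate DM4001R incubated with SYTOX Green plus compound; membrane permeabilization read as increased fluorescence intensity. Measurements replicated.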
# Staphylococcus aureus [3] = test: Antibacterial activity against methicillin-resistant Staphylococcus aureus DB68004 after 24 hrs by two fold dilution assay; type: functional; details: DB68004, 24 h; method in brief: as §1
# Lipid bilayer [4] = test: Induction of membrane damage in DOPE/DOPG large unilamellar vesicles assessed as calcein leakage at compound to lipid ratio of 1:16 after 1 hr by fluorescence assay relative to control
# Method in brief: (§2)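 100 nm calcein-loaded LUVs made by film hydration; lipid content set by total phosphorus assay. DOPC/cholesterol (3:1, w/w) mimics mammalian and DOPE/DOPG (3:1, w/w) bacterial membranes. Compound in DMF added at lipid-to-compound ratio 16 (6.25 µM compound), final DMF limited to 0.5%. Fluorescence monitored at ex 490/em 520 nm for 1 hour; replicated.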
# Staphylococcus aureus [5] = test: Antibacterial activity against Staphylococcus aureus DM 4001R after 24 hrs by two fold dilution assay; type: functional; method in brief: as §1
# Staphylococcus aureus [6] = test: Antibacterial activity against methicillin-resistant Staphylococcus aureus DM 21455 after 24 hrs by two fold dilution assay; type: functional; details: DM 21455, 24 h; method in brief: as §1
# Enterococcus faecium [7] = test: Antibacterial activity against vancomycin A-resistant Enterococcus faecium VRE 1006 after 24 hrs by two fold dilution assay; type: functional; details: VRE 1006, 24 h; method in brief: as §1
# Staphylococcus aureus [8] = test: Bactericidal activity against methicillin-resistant Staphylococcus aureus DM21455 assessed as log reduction in bacterial load at 4 times MIC after 10 mins by time kill assay; type: functional
# Method in brief: (§3)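 MRSA DM21455 was taken from colonies on 18-22 h TSA plates and diluted to 10^5~10^6 CFU/mL in PBS. Cells were exposed to 0.5×, 1×, 2× and 4× MIC at 35 °C, with a PBS control. Samples were taken at 10 min, 30 min, 1, 2, 4 and 8 h, 10-fold diluted in PBS and plated on MHA. Colonies were counted after 24-48 h at 35 °C. Replicated.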
# Staphylococcus aureus [9] = test: Antibacterial activity against methicillin-resistant Staphylococcus aureus DB57964 after 24 hrs by two fold dilution assay; type: functional; details: DB57964, 24 h; method in brief: as §1
# Staphylococcus aureus [10] = test: Antibacterial activity against methicillin-sensitive Staphylococcus aureus ATCC 6538 after 24 hrs by two fold dilution assay; type: functional; details: ATCC 6538, 24 h; method in brief: as §1
# Staphylococcus aureus [11] = test: Antibacterial activity against Staphylococcus aureus ATCC 29213 infected in C57BL6 mouse cornea assessed as decrease in number of viable bacteria at 0.5% administered topically at 2 hrs interval for 4 times starting on day 1 post infection measured post last dose relative to control; type: functional
# Staphylococcus aureus [12] = test: Antibacterial activity against methicillin-resistant Staphylococcus aureus ATCC BAA-38 after 24 hrs by two fold dilution assay; type: functional; details: ATCC BAA-38, 24 h; method in brief: as §1
# Staphylococcus aureus [13] = test: Bactericidal activity against methicillin-resistant Staphylococcus aureus DM21455 assessed as log reduction in bacterial load at 2 times MIC after 2 hrs by time kill assay; type: functional; method in brief: as §3
# Staphylococcus aureus [14] = test: Antibacterial activity against methicillin-resistant Staphylococcus aureus DM 9808R after 24 hrs by two fold dilution assay; type: functional; method in brief: as §1
# Staphylococcus aureus [15] = test: Antibacterial activity against methicillin-resistant Staphylococcus aureus ATCC 43300 after 24 hrs by two fold dilution assay; type: functional; details: ATCC 43300, 24 h; method in brief: as §1
# Staphylococcus aureus [16] = test: Antibacterial activity against methicillin-sensitive Staphylococcus aureus DM4583R after 24 hrs by two fold dilution assay; type: functional; method in brief: as §1
# Staphylococcus aureus [17] = test: Disruption of membrane in Staphylococcus aureus isolate DM4001R assessed as increase in ATP leakage at 4 times MIC after 1 hr by ATP bioluminescent assay relative to control; type: functional
# Method in brief: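 S. aureus DM4001 grown to exponential phase, washed three times in 20 mM PBS (pH 7), resuspended to OD600 0.2. Compound added, suspensions held 1 hour at 37 °C, then centrifuged. Supernatant mixed with luciferase/luciferin enzyme mix; extracellular ATP quantified by luminescence. Replicated.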
# Staphylococcus aureus [18] = test: Antibacterial activity against methicillin-resistant Staphylococcus aureus ATCC 700699 after 24 hrs by two fold dilution assay; type: functional; details: Mu50, 24 h; method in brief: as §1
# Enterococcus faecium [19] = test: Antibacterial activity against vancomycin A-resistant Enterococcus faecium VRE 1008 after 24 hrs by two fold dilution assay; type: functional; details: VRE 1008, 24 h; method in brief: as §1
# Staphylococcus aureus [20] = test: Antibacterial activity against methicillin-sensitive Staphylococcus aureus ATCC 29213 after 24 hrs by two fold dilution assay; type: functional; details: ATCC 29213, 24 h; method in brief: as §1
# Staphylococcus aureus [21] = test: Antibacterial activity against methicillin-sensitive Staphylococcus aureus DM4299 after 24 hrs by two fold dilution assay; type: functional; details: DM4299, 24 h; method in brief: as §1
# [22] = Cytotoxicity against human corneal fibroblasts assessed as reduction in cell viability up to 250 uM after 4 hrs by CytoTox-ONE reagent-based LDH assay relative to control; details: corneal fibroblast
# Method in brief: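 Human corneal fibroblasts exposed to compound; cytotoxicity taken from LDH leakage, with cells treated with 1% triton X-100 as positive control. Measurements replicated.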
# Staphylococcus aureus [23] = test: Antibacterial activity against Staphylococcus aureus ATCC 29213 at 0.5 times MIC after 17 serial passages; type: functional
# Method in brief: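 Serial-passage resistance selection in S. aureus ATCC29213. MIC was determined by CA-MHB broth macrodilution (2-fold dilutions, ~5×10^5 CFU/mL, 35 °C). Cells grown at 0.5× MIC were recovered and used to prepare the inoculum for the next MIC assay, with MIC change read after each 24 h/35 °C round. This was repeated for 17 passages, or 30 passages for one compound. Replicated.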
# Enterococcus faecium [24] = test: Antibacterial activity against vancomycin A-resistant Enterococcus faecium VRE 1007 after 24 hrs by two fold dilution assay; type: functional; details: VRE 1007, 24 h; method in brief: as §1
# Staphylococcus aureus [25] = test: Antibacterial activity against methicillin-sensitive Staphylococcus aureus ATCC 29737 after 24 hrs by two fold dilution assay; type: functional; details: ATCC 29737, 24 h; method in brief: as §1
# Enterococcus faecalis = test: Antibacterial activity against Enterococcus faecalis ATCC 29212 after 24 hrs by two fold dilution assay; type: functional; details: ATCC 29212, 24 h
# Method in brief: (§4)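 Broth macro-dilution per CLSI in cation-adjusted Mueller-Hinton broth; compounds dissolved in DMF, diluted in PBS to 1000 µg/mL stock, then serial 2-fold dilutions in CA-MHB in tubes. Inoculum from 18-20 h TSA colonies (direct colony suspension), adjusted to about 5× 10^5 CFU/mL. MIC read after 24 h at 35 °C as lowest concentration with no visible growth; biological replicates.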
# Bacillus cereus = test: Antibacterial activity against Bacillus cereus ATCC 11778 after 24 hrs by two fold dilution assay; type: functional; details: ATCC 11778, 24 h; method in brief: as §4
# Enterococcus hirae = test: Antibacterial activity against Enterococcus hirae ATCC 9790 after 24 hrs by two fold dilution assay; type: functional; details: ATCC 9790, 24 h; method in brief: as §4
# Lipid bilayer [26] = test: Induction of membrane damage in DOPC/cholesterol large unilamellar vesicles assessed as calcein leakage at compound to lipid ratio of 1:16 after 1 hr by fluorescence assay relative to control; method in brief: as §2
# Staphylococcus aureus [27] = test: Antibacterial activity against methicillin-resistant Staphylococcus aureus DB6506 after 24 hrs by two fold dilution assay; type: functional; details: DB6506, 24 h; method in brief: as §1
# Staphylococcus aureus [28] = test: Antibacterial activity against Staphylococcus aureus ATCC 700699 infected in C57BL6 mouse cornea assessed as decrease in number of viable bacteria at 0.5% administered topically at 2 hrs interval for 4 times starting on day 1 post infection measured post last dose relative to control; type: functional, Mu50
# [29] = Solubility of the compound in water; type: physicochemical; details: buffer
smiles,measurement,setting,value
COC(=O)[C@H](CCCNC(=N)N)NC(=O)COc1cc(OCC=C(C)C)cc2oc3cc(OCC=C(C)C)cc(OCC(=O)N[C@@H](CCCNC(=N)N)C(=O)OC)c3c(=O)c12,MIC,Staphylococcus aureus [1],0.78 µg/mL
same,Activity,Staphylococcus aureus [2],Active
same,MIC,Staphylococcus aureus [3],3.13 µg/mL
same,Activity,Lipid bilayer [4],58.7%
same,MIC,Staphylococcus aureus [5],0.78 µg/mL
same,MIC,Staphylococcus aureus [6],1.56 µg/mL
same,MIC,Enterococcus faecium [7],6.25 µg/mL
same,log(activity),Staphylococcus aureus [8],3
same,MIC,Staphylococcus aureus [9],1.56 µg/mL
same,MIC,Staphylococcus aureus [10],0.78 µg/mL
same,Activity,Staphylococcus aureus [11],98.5%
same,MIC,Staphylococcus aureus [12],3.13 µg/mL
same,log(activity),Staphylococcus aureus [13],3
same,MIC,Staphylococcus aureus [14],0.78 µg/mL
same,MIC,Staphylococcus aureus [15],1.56 µg/mL
same,MIC,Staphylococcus aureus [16],1.56 µg/mL
same,Activity,Staphylococcus aureus [17],59.6%
same,MIC,Staphylococcus aureus [18],3.13 µg/mL
same,MIC,Enterococcus faecium [19],6.25 µg/mL
same,MIC,Staphylococcus aureus [20],3.13 µg/mL
same,MIC,Staphylococcus aureus [21],3.13 µg/mL
same,Activity,[22],Non-Toxic
same,Activity,Staphylococcus aureus [23],Active
same,MIC,Enterococcus faecium [24],6.25 µg/mL
same,MIC,Staphylococcus aureus [25],0.78 µg/mL
same,MIC,Enterococcus faecalis,3.13 µg/mL
same,MIC,Bacillus cereus,3.13 µg/mL
same,MIC,Enterococcus hirae,6.25 µg/mL
same,Activity,Lipid bilayer [26],< 20%
same,MIC,Staphylococcus aureus [27],1.56 µg/mL
same,Activity,Staphylococcus aureus [28],92.8%
same,solubility,[29],Soluble

# From ChEMBL document CHEMBL4052597, “Symmetrically Substituted Xanthone Amphiphiles Combat Gram-Positive Bacterial Resistance with Enhanced Membrane Selectivity” (J Med Chem, 2017)
